Measured values reported in ChEMBL document CHEMBL1255303, “In vitro and in vivo antifungal activities of T-2307, a novel arylamidine” (2008).

Assays:
Type in all cases: functional
Candida albicans [1] = test: Antifungal activity against Candida albicans ATCC 24433 after 48 hrs by broth microdilution method; conditions: ATCC 24433, 48 h
Method in brief: (§1)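 CLSI M27-A2 (yeasts) or M38-A (A. fumigatus) broth microdilution in RPMI 1640 buffered to pH 7.0 with 0.165 M MOPS. Final inocula were 0.65–2.5 × 10^3 CFU/ml for yeasts and 0.87–3.8 × 10^4 CFU/ml for filamentous fungi. Incubation was at 35°C for about 48 h (72 h for C. neoformans). MIC was the lowest concentration giving a prominent (~50%) turbidity drop versus growth control; amphotericin B required complete inhibition.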

Candida parapsilosis [2] = test: Antifungal activity against Candida parapsilosis NBRC 10219 after 48 hrs by broth microdilution method; conditions: Lodderomyces parapsilosis, NBRC 10219, 48 h; method in brief: as §1
Saccharomyces cerevisiae = test: Antifungal activity against Saccharomyces cerevisiae ATCC 24657 after 48 hrs by broth microdilution method; conditions: ATCC 24657, 48 h
Method in brief: (§2)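 CLSI M27-A2 (yeasts) / M38-A (moulds) broth microdilution in RPMI 1640 buffered to pH 7.0 with 0.165 M MOPS. Malassezia furfur got the same medium supplemented with glucose, bile salts, glycerol, glycerol monostearate and Tween 20. Final inoculum 0.65 × 10^3–2.5 × 10^3 CFU/ml for yeasts and 0.87 × 10^4–3.8 × 10^4 CFU/ml for filamentous fungi. Incubation at 35°C except M. racemosus and F. solani, which were held at 30°C.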

[3] = tested on: Meyerozyma guilliermondii; test: Antifungal activity against Candida guilliermondii IFO 10279 after 48 hrs by broth microdilution method; conditions: IFO 10279, 48 h; method in brief: as §2
Aspergillus fumigatus [4] = test: Antifungal activity against Aspergillus fumigatus ATCC 16424 after 48 hrs by broth microdilution method; conditions: ATCC 16424, 48 h; method in brief: as §1
Cryptococcus neoformans [5] = test: Antifungal activity against Cryptococcus neoformans ATCC 90112 after 72 hrs by broth microdilution method; conditions: ATCC 90112, 72 h; method in brief: as §1
Pichia kudriavzevii = test: Antifungal activity against Candida krusei clinical isolates after 48 hrs by broth microdilution method
Method in brief: (§3)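 Japanese hospital Candida isolates were tested by CLSI M27-A2 broth microdilution in RPMI 1640–MOPS, pH 7.0, with inocula of 0.57–2.5 × 10^3 CFU/ml at 35°C for about 48 h. Inocula came from 24-h potato dextrose agar cultures. MIC was the lowest concentration with about 50% turbidity reduction versus growth control (complete inhibition for amphotericin B). Range, MIC50 and MIC90 were reported.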

Nakaseomyces glabratus [6] = test: Antifungal activity against Candida glabrata ATCC 90030 after 48 hrs by broth microdilution method; conditions: ATCC 90030, 48 h; method in brief: as §2
Candida albicans [7] = test: Antifungal activity against Candida albicans ATCC MYA-575 after 47 hrs by broth microdilution method; conditions: ATCC MYA-575, 47 h
Method in brief: (§4)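 Fluconazole-resistant or susceptible-dose-dependent ATCC C. albicans strains were tested by CLSI M27-A2 broth microdilution in RPMI 1640–0.165 M MOPS, pH 7.0, with a final inoculum of 1.1–1.5 × 10^3 CFU/ml at 35°C for about 47 h. MIC was the lowest concentration with a prominent (~50%) turbidity decrease relative to growth control; amphotericin B was read at complete inhibition.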

Aspergillus fumigatus [8] = test: Antifungal activity against Aspergillus fumigatus IFM 46895 infected ICR mouse after 6 days; conditions: IFM 46895, 144 h
Method in brief: (§5)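 Male ICR mice, 4 weeks old and SPF, were made neutropenic with intraperitoneal cyclophosphamide. The schedule was 200 mg/kg on day −3 (day −4 for Cryptococcus) plus 100 mg/kg on day +1. Infection was by tail-vein injection of 0.2 ml suspension: C. albicans 3.0 × 10^4, C. neoformans 9.1 × 10^4, A. fumigatus conidia 8.4 × 10^4 CFU/mouse. Drugs were given subcutaneously once daily for 7 days from 2 h post-infection; controls received saline. Groups had 8–10 mice.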

Aspergillus fumigatus [9] = test: Antifungal activity against Aspergillus fumigatus clinical isolates after 48 hrs by broth microdilution method
Method in brief: (§6)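 Clinical isolates from Japanese hospitals or culture collections were tested by broth microdilution in RPMI 1640-MOPS. Inoculum was 0.57 × 10^3–2.5 × 10^3 CFU/ml for yeasts and 0.4 × 10^4–3.3 × 10^4 CFU/ml for filamentous fungi. Incubation was at 35°C for about 48 h, or 72 h where footnoted. Results were summarised as MIC range, MIC50 and MIC90.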

Candida albicans [10] = test: Antifungal activity against Candida albicans ATCC MYA-2732 after 47 hrs by broth microdilution method; conditions: ATCC MYA-2732, 47 h
Method in brief: (§7)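 Fluconazole-resistant or susceptible-dose-dependent C. albicans ATCC strains were tested by broth microdilution in RPMI 1640-MOPS. Inoculum was 1.1 × 10^3–1.5 × 10^3 CFU/ml, with incubation at 35°C for about 47 h. Yeast MIC was read as about 50% turbidity decrease relative to growth control, except amphotericin B, read at complete inhibition.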

Candida albicans [11] = test: Antifungal activity against Candida albicans clinical isolates after 48 hrs by broth microdilution method; method in brief: as §6
Candida albicans [12] = test: Antifungal activity against Candida albicans TIMM 1623 infected ICR mouse after 6 days; conditions: TIMM 1623, 144 h; method in brief: as §5
Aspergillus fumigatus [13] = test: Antifungal activity against Aspergillus fumigatus IFM 46895 after 48 hrs by broth microdilution method; conditions: IFM 46895, 48 h; method in brief: as §2
Nakaseomyces glabratus [14] = test: Antifungal activity against Candida glabrata clinical isolates after 48 hrs by broth microdilution method; method in brief: as §6
Aspergillus niger = test: Antifungal activity against Aspergillus niger NBRC 33023 after 48 hrs by broth microdilution method; conditions: NBRC 33023, 48 h; method in brief: as §2
Aspergillus flavus = test: Antifungal activity against Aspergillus flavus NBRC 6343 after 48 hrs by broth microdilution method; conditions: NBRC 6343, 48 h; method in brief: as §2
Candida albicans [15] = test: Antifungal activity against Candida albicans ATCC 64124 after 47 hrs by broth microdilution method; conditions: ATCC 64124, 47 h; method in brief: as §4
Candida albicans [16] = test: Antifungal activity against Candida albicans ATCC MYA-574 after 47 hrs by broth microdilution method; conditions: ATCC MYA-574, 47 h; method in brief: as §7
Malassezia furfur = test: Antifungal activity against Malassezia furfur NBRC 0656 after 48 hrs by broth microdilution method; conditions: NBRC 0656, 48 h; method in brief: as §2
Candida parapsilosis [17] = test: Antifungal activity against Candida parapsilosis clinical isolates after 48 hrs by broth microdilution method; conditions: Lodderomyces parapsilosis; method in brief: as §3
Cryptococcus neoformans [18] = test: Antifungal activity against Cryptococcus neoformans ATCC 90113 after 72 hrs by broth microdilution method; conditions: ATCC 90113, 72 h; method in brief: as §2

C[C@@H]1[C@H](O)[C@@H](C)/C=C/C=C/C=C/C=C/C=C/C=C/C=C/[C@H](O[C@@H]2O[C@H](C)[C@@H](O)[C@H](N)[C@@H]2O)C[C@@H]2O[C@](O)(C[C@@H](O)C[C@@H](O)[C@H](O)CC[C@@H](O)C[C@@H](O)CC(=O)O[C@H]1C)C[C@H](O)[C@H]2C(=O)O [AMPHOTERICIN B]
1 µg/mL: MFC (Candida albicans [1]) | MIC (Candida albicans [1]) | MFC (Candida parapsilosis [2]) | MIC (Candida parapsilosis [2]) | MIC (Saccharomyces cerevisiae) | MFC [3] | MIC (Aspergillus fumigatus [4]) | MFC (Cryptococcus neoformans [5]) | MIC (Cryptococcus neoformans [5]) | MFC (Nakaseomyces glabratus [6]) | MIC (Nakaseomyces glabratus [6]) | MIC (Nakaseomyces glabratus [14]) | MIC50 (Nakaseomyces glabratus [14]) | MIC (Candida albicans [16])
2 µg/mL: MFC (Saccharomyces cerevisiae) | MFC (Aspergillus fumigatus [4]) | MIC (Pichia kudriavzevii) | MIC50 (Pichia kudriavzevii) | MIC90 (Pichia kudriavzevii) | MIC (Candida albicans [7]) | MIC50 (Aspergillus fumigatus [9]) | MIC90 (Aspergillus fumigatus [9]) | MIC (Candida albicans [10]) | MIC50 (Candida albicans [11]) | MIC90 (Candida albicans [11]) | MFC (Aspergillus fumigatus [13]) | MIC (Aspergillus fumigatus [13]) | MIC90 (Nakaseomyces glabratus [14]) | MFC (Aspergillus niger) | MIC (Aspergillus niger) | MFC (Aspergillus flavus) | MIC (Aspergillus flavus) | MIC (Candida albicans [15]) | MIC50 (Candida parapsilosis [17]) | MIC90 (Candida parapsilosis [17]) | MFC (Cryptococcus neoformans [18]) | MIC (Cryptococcus neoformans [18])
0.0466 mg/kg: ED50 (Candida albicans [12])
0.289 mg/kg: ED50 (Aspergillus fumigatus [8])
0.5 µg/mL: MIC [3] | MIC (Malassezia furfur)
64 µg/mL: MFC (Malassezia furfur)

N=C(N)c1ccc(OCCCC2CCN(CCCOc3ccc(C(=N)N)cc3)CC2)cc1
0.00755 mg/kg: ED50 (Candida albicans [12])
0.002 µg/mL: MIC [3] | MIC90 (Pichia kudriavzevii) | MIC90 (Candida albicans [11])
0.0039 µg/mL: MIC (Nakaseomyces glabratus [6]) | MIC (Nakaseomyces glabratus [14]) | MIC50 (Nakaseomyces glabratus [14])
0.0625 µg/mL: MIC (Aspergillus fumigatus [13]) | MFC (Aspergillus niger) | MIC (Aspergillus niger) | MFC (Cryptococcus neoformans [18])
0.0078 µg/mL: MFC [3] | MIC (Cryptococcus neoformans [5]) | MIC90 (Nakaseomyces glabratus [14]) | MIC (Cryptococcus neoformans [18])
0.0005 µg/mL: MIC50 (Candida albicans [11]) | MIC50 (Candida parapsilosis [17]) | MIC90 (Candida parapsilosis [17])
> 64 µg/mL: MFC (Candida albicans [1]) | MFC (Candida parapsilosis [2]) | MFC (Saccharomyces cerevisiae) | MIC (Saccharomyces cerevisiae) | MFC (Aspergillus fumigatus [4]) | MFC (Nakaseomyces glabratus [6]) | MFC (Aspergillus fumigatus [13])
2 µg/mL: MIC90 (Aspergillus fumigatus [9]) | MFC (Malassezia furfur)
0.0313 µg/mL: MFC (Cryptococcus neoformans [5]) | MIC (Malassezia furfur)
0.125 µg/mL: MIC (Aspergillus fumigatus [4])
8 µg/mL: MFC (Aspergillus flavus)
1 µg/mL: MIC50 (Aspergillus fumigatus [9])
0.391 mg/kg: ED50 (Aspergillus fumigatus [8])
0.001 µg/mL: MIC (Candida albicans [1]) | MIC (Candida parapsilosis [2]) | MIC50 (Pichia kudriavzevii) | MIC (Candida albicans [7]) | MIC (Candida albicans [10]) | MIC (Candida albicans [15]) | MIC (Candida albicans [16])
0.5 µg/mL: MIC (Aspergillus flavus)
